Assay results published in ChEMBL document CHEMBL3779892, “Increasing the binding affinity of VEGFR-2 inhibitors by extending their hydrophobic interaction with the active site: Design, synthesis and biological evaluation of 1-substituted-4-(4-methoxybenzyl)phthalazine derivatives” (Eur J Med Chem, 2016).

How the values were obtained:
Type in all cases: functional
[1] = Growth inhibition of human HOP62 cells at 10 uM after 48 hrs by sulforhodamine B assay; conditions: HOP-62, 48 h, read-out: GI
Method in brief: (§1)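 Run at NCI on the 60-line panel. Cells grown in RPMI 1640 with 5% FBS and 2 mM L-glutamine, plated at 5000–40,000 cells/well by doubling time, and held 24 h at 37 °C before dosing. Drug (DMSO stock) given at a single final 10 µM in triplicate wells for 48 h. Adherent cells fixed with cold TCA (10% final), suspension cells with 16% TCA. SRB stain read at 515 nm. Percent growth from Tz, C and Ti.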

MCF7 = assay: Growth inhibition of human MCF7 cells at 10 uM after 48 hrs by sulforhodamine B assay; conditions: MCF7, 48 h, read-out: GI; method in brief: as §1
[2] = Growth inhibition of human DU145 cells at 10 uM after 48 hrs by sulforhodamine B assay; conditions: DU-145, 48 h, read-out: GI; method in brief: as §1
[3] = Growth inhibition of human BT549 cells at 10 uM after 48 hrs by sulforhodamine B assay; conditions: BT-549, 48 h, read-out: GI; method in brief: as §1
KM12 = assay: Growth inhibition of human KM12 cells at 10 uM after 48 hrs by sulforhodamine B assay; conditions: KM12, 48 h, read-out: GI; method in brief: as §1
[4] = Growth inhibition of human NCI-ADR-RES cells at 10 uM after 48 hrs by sulforhodamine B assay; conditions: read-out: GI; method in brief: as §1
[5] = Growth inhibition of human TK10 cells at 10 uM after 48 hrs by sulforhodamine B assay; conditions: TK-10, 48 h, read-out: GI
Method in brief: (§2)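 NCI-60 panel, adherent cells grown in RPMI 1640 with 5% FBS and 2 mM L-glutamine, plated at 5000–40,000 cells/well and preincubated 24 h at 37 °C, 5% CO2. 10 µM final compound from DMSO stock, triplicate wells, 48 h. Fixed with cold TCA (10% final, 60 min, 4 °C) and stained with 0.4% SRB. Absorbance read at 515 nm; growth calculated against time-zero and control wells.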

SK-MEL-28 = assay: Growth inhibition of human SK-MEL-28 cells at 10 uM after 48 hrs by sulforhodamine B assay; conditions: SK-MEL-28, 48 h, read-out: GI; method in brief: as §1
[6] = Growth inhibition of human HCC2998 cells at 10 uM after 48 hrs by sulforhodamine B assay; conditions: HCC 2998, 48 h, read-out: GI; method in brief: as §1
[7] = Growth inhibition of human SF295 cells at 10 uM after 48 hrs by sulforhodamine B assay; conditions: SF-295, 48 h, read-out: GI; method in brief: as §1
[8] = Growth inhibition of human OVCAR4 cells at 10 uM after 48 hrs by sulforhodamine B assay; conditions: OVCAR-4, 48 h, read-out: GI; method in brief: as §1
786-0 = assay: Growth inhibition of human 786-0 cells at 10 uM after 48 hrs by sulforhodamine B assay; conditions: 786-0, 48 h, read-out: GI; method in brief: as §1
[9] = Growth inhibition of human UACC257 cells at 10 uM after 48 hrs by sulforhodamine B assay; conditions: UACC-257, 48 h, read-out: GI; method in brief: as §2
[10] = Growth inhibition of human IGROV1 cells at 10 uM after 48 hrs by sulforhodamine B assay; conditions: IGROV-1, 48 h, read-out: GI; method in brief: as §1
[11] = Growth inhibition of human UACC62 cells at 10 uM after 48 hrs by sulforhodamine B assay; conditions: UACC-62, 48 h, read-out: GI; method in brief: as §2
NCI-H322M = assay: Growth inhibition of human NCI-H322M cells at 10 uM after 48 hrs by sulforhodamine B assay; conditions: read-out: GI; method in brief: as §1
[12] = Growth inhibition of human RPMI8226 cells at 10 uM after 48 hrs by sulforhodamine B assay; conditions: RPMI-8226, 48 h, read-out: GI; method in brief: as §1
[13] = Growth inhibition of human SF539 cells at 10 uM after 48 hrs by sulforhodamine B assay; conditions: SF-539, 48 h, read-out: GI; method in brief: as §1
[14] = Growth inhibition of human SNB75 cells at 10 uM after 48 hrs by sulforhodamine B assay; conditions: SNB-75, 48 h, read-out: GI; method in brief: as §1
K562 = assay: Growth inhibition of human K562 cells at 10 uM after 48 hrs by sulforhodamine B assay; conditions: K562, 48 h, read-out: GI; method in brief: as §1
[15] = Growth inhibition of human MOLT4 cells at 10 uM after 48 hrs by sulforhodamine B assay; conditions: MOLT-4, 48 h, read-out: GI; method in brief: as §1
[16] = Growth inhibition of human COLO205 cells at 10 uM after 48 hrs by sulforhodamine B assay; conditions: COLO 205, 48 h, read-out: GI; method in brief: as §1
T47D = assay: Growth inhibition of human T47D cells at 10 uM after 48 hrs by sulforhodamine B assay; conditions: read-out: GI; method in brief: as §2

| SMILES | inhibition of growth at 10 µM [1] [%] | inhibition of growth at 10 µM (MCF7) [%] | inhibition of growth at 10 µM [2] [%] | inhibition of growth at 10 µM [3] [%] | inhibition of growth at 10 µM (KM12) [%] | inhibition of growth at 10 µM [4] [%] | inhibition of growth at 10 µM [5] [%] | inhibition of growth at 10 µM (SK-MEL-28) [%] | inhibition of growth at 10 µM [6] [%] | inhibition of growth at 10 µM [7] [%] | inhibition of growth at 10 µM [8] [%] | inhibition of growth at 10 µM (786-0) [%] | inhibition of growth at 10 µM [9] [%] | inhibition of growth at 10 µM [10] [%] | inhibition of growth at 10 µM [11] [%] | inhibition of growth at 10 µM (NCI-H322M) [%] | inhibition of growth at 10 µM [12] [%] | inhibition of growth at 10 µM [13] [%] | inhibition of growth at 10 µM [14] [%] | inhibition of growth at 10 µM (K562) [%] | other results |
| --- | --- | --- | --- | --- | --- | --- | --- | --- | --- | --- | --- | --- | --- | --- | --- | --- | --- | --- | --- | --- | --- |
| COc1ccc(Cc2nnc(Nc3cccc(OC)c3)c3ccccc23)cc1 | 35 | < 30 | < 30 | < 30 | < 30 | 30 | < 30 | < 30 | < 30 | < 30 | < 30 | < 30 | < 30 | 33 | < 30 | < 30 | 77 | < 30 | 41 | < 30 | inhibition of growth at 10 µM [15]: < 30%; inhibition of growth at 10 µM [16]: < 30%; inhibition of growth at 10 µM (T47D): 30% |
| COc1ccc(Cc2nnc(Nc3ccc(Cl)c(C(F)(F)F)c3)c3ccccc23)cc1 | < 30 | 48 | 37 | < 30 | 52 | 50 | 40 | < 30 | 42 | 49 | 45 | 41 | < 30 | 32 | 41 | 37 | 94 | 42 | < 30 | 60 | inhibition of growth at 10 µM [15]: 69%; inhibition of growth at 10 µM [16]: < 30%; inhibition of growth at 10 µM (T47D): 59% |
| COc1ccc(Cc2nnc(Nc3ccc(OC)cc3)c3ccccc23)cc1 | < 30 | 38 | < 30 | < 30 | < 30 | < 30 | < 30 | < 30 | < 30 | 30 | < 30 | < 30 | < 30 | < 30 | 34 | < 30 | < 30 | < 30 | < 30 | < 30 | inhibition of growth at 10 µM [15]: 31%; inhibition of growth at 10 µM [16]: < 30%; inhibition of growth at 10 µM (T47D): 46% |
| COc1ccc(Cc2nnc(Nc3ccccc3)c3ccccc23)cc1 | < 30 | < 30 | < 30 | < 30 | < 30 | < 30 | < 30 | < 30 | < 30 | < 30 | < 30 | < 30 | < 30 | < 30 | < 31 | < 30 | 58 | < 30 | < 30 | < 30 | inhibition of growth at 10 µM [15]: < 30%; inhibition of growth at 10 µM [16]: < 30%; inhibition of growth at 10 µM (T47D): < 30% |
| COc1ccc(Cc2nnc(Nc3cccc(C(F)(F)F)c3)c3ccccc23)cc1 | < 30 | 35 | < 30 | < 30 | 40 | 40 | < 30 | < 30 | 31 | 38 | 31 | 33 | < 30 | 37 | 42 | < 30 | 87 | 36 | < 30 | 49 | inhibition of growth at 10 µM [15]: 60%; inhibition of growth at 10 µM [16]: < 30%; inhibition of growth at 10 µM (T47D): 56% |
| COc1ccc(Cc2nnc(Nc3ccc(Cl)cc3)c3ccccc23)cc1 | 40 | 36 | 42 | < 30 | 30 | 48 | 52 | < 30 | < 30 | 50 | 33 | 43 | < 30 | 36 | 60 | 45 | 69 | 46 | < 30 | 48 | inhibition of growth at 10 µM [15]: 48%; inhibition of growth at 10 µM [16]: < 30%; inhibition of growth at 10 µM (T47D): 44% |
| COc1ccc(Cc2nnc(Nc3cccc(Cl)c3)c3ccccc23)cc1 | < 30 | < 30 | < 30 | < 30 | < 30 | 32 | < 30 | < 30 | < 30 | 33 | < 30 | < 30 | < 30 | < 30 | 39 | < 30 | 89 | 35 | 32 | 45 | inhibition of growth at 10 µM [15]: 37%; inhibition of growth at 10 µM [16]: < 30%; inhibition of growth at 10 µM (T47D): 41% |
| COc1ccc(Cc2nnc(Nc3ccc(C#N)cc3)c3ccccc23)cc1 | < 30 | < 30 | < 30 | < 30 | < 30 | < 30 | < 30 | < 30 | < 30 | < 30 | < 30 | < 30 | < 30 | < 30 | < 30 | < 30 | < 30 | < 30 | < 30 | < 30 | inhibition of growth at 10 µM [15]: < 30%; inhibition of growth at 10 µM [16]: < 30%; inhibition of growth at 10 µM (T47D): 50% |
